Laboratory results as given in article PMC7113852 (Antiviral Research, 2018).
Like-named read-outs stand apart in the source and are kept apart here.

Experiments:
EV1 [1] = assay: microbe, parasite or virus in culture; type: cell-based, Echovirus 1
in vitro = settings: human
EV1 [2] = assay: microbe, parasite or virus in culture; type: cell-based, Echovirus 1; settings: for EC50: read-out: EC50 other
ZIKV FB-GWUH-2016 strain [3] = assay: ZIKV titer from compound-treated RPE cells, plaque assay on Vero-E6 cells; type: cell-based, Zika virus; settings: ZIKV, RPE cells; repeated CTG, CTxG and virus titration
Method in brief: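 Medium for ZIKV infection: DMEM-F12 with 2% FBS, 2 mM L-glutamine, 0.25% sodium bicarbonate and 50 U/ml PenStrep, applied after 24 h growth of ~4 × 10^4 RPE cells/well. Test compound added in seven three-fold dilutions from 30 μM; infection at MOI 1. Media harvested at cytopathic effect (typically 24–72 hpi), serially diluted in PBS, plaque-titrated on Vero-E6 (PFU/ml). EC50 from variable-slope non-linear regression or Hill fit.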

[4] = tested on: FLUAV (influenza A/WSN/33(H1N1) virus); assay: microbe, parasite or virus in culture; type: cell-based
ZIKV FB-GWUH-2016 strain [5] = assay: Viability and death of ZIKV-infected RPE cells; type: cell-based, Zika virus; settings: for SI (minimal selectivity index, CC50/EC50): ZIKV, RPE cells; for EC50: Zika virus, RPE
[6] = tested on: FLUAV (influenza A/WSN/33(H1N1) virus); assay: microbe, parasite or virus in culture; type: cell-based; settings: for EC50: Influenza A virus, H1N1|WSN, RPE
HSV-1 [7] = assay: Viability and death of HSV-1-infected RPE cells; type: cell-based, Herpes simplex virus 1
HSV-1 [8] = assay: HSV-1 titer from compound-treated RPE cells, plaque assay on Vero-E6 cells; type: cell-based, Herpes simplex virus 1; settings: HSV-1, RPE cells; repeated CTG, CTxG and virus titration
Method in brief: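 RPE cells (~4 × 10^4/well) grown 24 h, then switched to DMEM-F12 with 0.2% BSA, 2 mM L-glutamine, 0.35% NaHCO3 and 1 μg/mL TPCK-trypsin. Three-fold dilutions of test compound (seven concentrations from 30 μM); HSV-1 infection at MOI 1. Supernatants collected at cytopathic effect (typically 24–72 hpi), serially diluted in PBS, plaqued on Vero-E6 under overlay, fixed; titers as PFU/ml.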

[9] = tested on: RVFV (rRVFVΔNSs::Katushka); assay: microbe, parasite or virus in culture; type: cell-based, Rift Valley fever virus; settings: for EC50: Rift Valley fever virus, A549, read-out: EC50 other
CHIKV-2SG-NanoLuc [10] = assay: microbe, parasite or virus in culture; type: cell-based, Chikungunya virus; settings: for EC50: Chikungunya virus, RPE
CHIKV-2SG-NanoLuc [11] = assay: microbe, parasite or virus in culture; type: cell-based, Chikungunya virus
HIV-1 = HIV-1 infection of TZM-bl cells, firefly luciferase under HIV-1 LTR promoter; type: cell-based, Human immunodeficiency virus 1
[12] = Enterovirus B, RPE, read-out: EC50 CTxG

Cc1ccc2c(c1)c1c3n2CCNC3CCC1 (stereo not drawn) [Pirlindole]
SI (minimal selectivity index, CC50/EC50) (EV1 [1]): 11 | EC50 (EV1 [1]; [12]): 2.71 µM | CC50 (in vitro; CC50 CTG): 28.5 µM | CC50 (in vitro; CC50 CTxG): > 30 µM | antiviral activity in repeat experiments (EV1 [2]): confirmed antiviral activity | EC50 (EV1 [2]; Enterovirus B): 8.92 µM

CNCCC(Oc1ccc(C(F)(F)F)cc1)c1ccccc1 (stereo not drawn) [Fluoxatine]
CC50 (in vitro; CC50 CTG): 4.02 µM | CC50 (in vitro; CC50 CTxG): 7.33 µM

CN[C@H]1C(=O)N[C@@H]2Cc3ccc(cc3)Oc3cc4cc(c3O[C@@H]3O[C@H](C(=O)O)[C@@H](O)[C@H](O)[C@H]3NC(=O)CCCCCCCCC(C)C)Oc3ccc(cc3Cl)[C@@H](O)[C@@H]3NC(=O)[C@H](NC(=O)[C@@H]4NC(=O)[C@@H](NC2=O)c2cc(cc(O)c2Cl)Oc2cc1ccc2O)c1ccc(O)c(c1)-c1c(O[C@H]2O[C@H](CO)[C@@H](O)[C@H](O)[C@@H]2O)cc(O)cc1[C@@H](C(=O)NCCCN(C)C)NC3=O [Dalbavancin]
EC50 (EV1 [1]; read-out: EC50 CTG): 3.23 µM | EC50 (EV1 [1]; read-out: EC50 CTxG): 18.7 µM | antiviral activity in repeat experiments (EV1 [2]): confirmed antiviral activity | production of infectious virus particles (EV1 [2]): lowered production of infectious virus particles | EC50 (EV1 [2]): 9.72 µM | CC50 (RPE cells): > 30 µM | cytotoxicity (RPE cells): without detectable cytotoxicity

Nc1ccn([C@@H]2O[C@H](CO)[C@@H](O)C2(F)F)c(=O)n1 [Gemcitabine]
antiviral activity in repeat experiments (ZIKV FB-GWUH-2016 strain [3]): confirmed antiviral activity | SI (minimal selectivity index, CC50/EC50) (EV1 [1]): >4 | EC50 (EV1 [1]; [12]): 0.08 µM | antiviral activity in repeat experiments [4]: confirmed antiviral activity | EC50 ([4]; Influenza A virus, H1N1|WSN, read-out: EC50 other): 0.89 µM | SI (minimal selectivity index, CC50/EC50) (ZIKV FB-GWUH-2016 strain [5]): 23 | EC50 (ZIKV FB-GWUH-2016 strain [5]; read-out: EC50 CTG): 0.92 µM | EC50 (ZIKV FB-GWUH-2016 strain [5]; read-out: EC50 CTxG): 0.07 µM | CC50 (in vitro; CC50 CTG): > 30 µM | CC50 (in vitro; CC50 CTxG): > 30 µM | SI (minimal selectivity index, CC50/EC50) [6]: >29 | EC50 ([6]; read-out: EC50 CTG): 0.25 µM | EC50 ([6]; read-out: EC50 CTxG): 1.02 µM | antiviral activity in repeat experiments (EV1 [2]): confirmed antiviral activity | EC50 (EV1 [2]; Enterovirus B): 6.96 µM | SI (minimal selectivity index, CC50/EC50) (HSV-1 [7]; HSV-1, RPE cells): >500 | EC50 (HSV-1 [7]; Human alphaherpesvirus 1, RPE, read-out: EC50 CTG): 0.05 µM | antiviral activity in repeat experiments (HSV-1 [8]): confirmed antiviral activity | CC50 (RPE cells; human): 21.8 µM

CCN(CCO)CCCC(C)Nc1ccnc2cc(Cl)ccc12 (stereo not drawn) [Hydroxychloroquine]
antiviral activity in repeat experiments (ZIKV FB-GWUH-2016 strain [3]): confirmed antiviral activity | SI (minimal selectivity index, CC50/EC50) (ZIKV FB-GWUH-2016 strain [5]): >1 | EC50 (ZIKV FB-GWUH-2016 strain [5]; read-out: EC50 CTG): 23 µM | EC50 (ZIKV FB-GWUH-2016 strain [5]; read-out: EC50 CTxG): 0.06 µM | CC50 (in vitro; CC50 CTG): > 30 µM | CC50 (in vitro; CC50 CTxG): > 30 µM

CC(C)c1nc(CN(C)C(=O)N[C@H](C(=O)N[C@@H](Cc2ccccc2)C[C@H](O)[C@H](Cc2ccccc2)NC(=O)OCc2cncs2)C(C)C)cs1 [Ritonavir]
screen hit against RVFV [9]: identified | EC50 [9]: 26.8 µM

C[C@H]1c2cccc(O)c2C(=O)C2=C(O)[C@]3(O)C(=O)C(C(N)=O)=C(O)[C@@H](N(C)C)[C@@H]3[C@@H](O)[C@@H]21 [doxycycline]
screen hit against RVFV [9]: identified

CCN(CC)CCCC(C)Nc1ccnc2cc(Cl)ccc12 (stereo not drawn) [Chloroquine]
SI (minimal selectivity index, CC50/EC50) (CHIKV-2SG-NanoLuc [10]; CHIKV, RPE cells): >2 | EC50 (CHIKV-2SG-NanoLuc [10]; read-out: EC50 CTG): 12.8 µM | EC50 (CHIKV-2SG-NanoLuc [10]; read-out: EC50 CTxG): 9.15 µM | antiviral activity in repeat experiments (ZIKV FB-GWUH-2016 strain [3]): confirmed antiviral activity | SI (minimal selectivity index, CC50/EC50) (ZIKV FB-GWUH-2016 strain [5]): >4 | EC50 (ZIKV FB-GWUH-2016 strain [5]; read-out: EC50 CTG): 7.25 µM | antiviral activity in repeat experiments (CHIKV-2SG-NanoLuc [11]): confirmed antiviral activity | EC50 (CHIKV-2SG-NanoLuc [11]; Chikungunya virus, RPE, read-out: EC50 other): 16.8 µM | CC50 (in vitro; CC50 CTG): > 30 µM | CC50 (in vitro; CC50 CTxG): > 30 µM

COc1cc2ncnc(Nc3ccc(F)c(Cl)c3)c2cc1OCCCN1CCOCC1 [gefitinib]
screen hit against RVFV [9]: identified

CN(C)c1ccc(O)c2c1C[C@H]1C[C@H]3[C@H](N(C)C)C(O)=C(C(N)=O)C(=O)[C@@]3(O)C(O)=C1C2=O [Minocycline]
SI (minimal selectivity index, CC50/EC50) [9]: >11 | screen hit against RVFV [9]: identified | EC50 [9]: 9.52 µM | primary screen hit against HIV-1 (HIV-1; HIV-1, TZM-bl cells): anti-HIV-1 agents | validation of anti-HIV-1 hit (HIV-1; HIV-1, TZM-bl cells, validation experiment): confirmed | EC50 (HIV-1; Human immunodeficiency virus 1, TZM-bl, read-out: EC50 other): 6.84 µM
